Test results taken from ChEMBL document CHEMBL4261517, “A structurally guided dissection-then-evolution strategy for ligand optimization of smoothened receptor” (Medchemcomm, 2017).

Legend:
Protein smoothened = Protein smoothened (Mus musculus, UniProt P56726); experiment: Antagonist activity at Smo receptor in mouse NIH/3T3 cells harboring GRE-Luc assessed as inhibition of SAG-induced Hh signaling pathway preincubated for 1 to 2 hrs followed by SAG addition and measured after 24 hrs by Bright-Glo luciferase reporter gene assay; type: functional, cell-based
In short: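 Light II cells (NIH-3T3 stably carrying a Gli-responsive firefly luciferase reporter) treated with compound for 24 h. Luciferase read-out of Hedgehog pathway inhibition. IC50 reported as mean ± SEM from at least three independent experiments, each run in duplicate.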

[1] = target: Protein smoothened (Homo sapiens) (UniProt Q99835); experiment: Binding affinity to recombinant human N-terminal FLAG/His10-tagged/C-terminal His10-tagged flavodoxin-fused Smo receptor expressed in HEK293F cells assessed as melting temperature at 100 uM after 40 mins by CPM dye based spectrofluorometric method; type: cell-based
In short: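 Purified SMO in micelles mixed with thiol-reactive CPM dye and thermally denatured. Fluorescence (365/460 nm) followed as exposed cysteines react. Tm taken as the temperature at which 50% of the fluorescence increase is reached.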

[2] = Stability of the compound in DMEM at […] by RP-HPLC analysis; type: physicochemical

Protein smoothened, sequence (P56726 whole entry): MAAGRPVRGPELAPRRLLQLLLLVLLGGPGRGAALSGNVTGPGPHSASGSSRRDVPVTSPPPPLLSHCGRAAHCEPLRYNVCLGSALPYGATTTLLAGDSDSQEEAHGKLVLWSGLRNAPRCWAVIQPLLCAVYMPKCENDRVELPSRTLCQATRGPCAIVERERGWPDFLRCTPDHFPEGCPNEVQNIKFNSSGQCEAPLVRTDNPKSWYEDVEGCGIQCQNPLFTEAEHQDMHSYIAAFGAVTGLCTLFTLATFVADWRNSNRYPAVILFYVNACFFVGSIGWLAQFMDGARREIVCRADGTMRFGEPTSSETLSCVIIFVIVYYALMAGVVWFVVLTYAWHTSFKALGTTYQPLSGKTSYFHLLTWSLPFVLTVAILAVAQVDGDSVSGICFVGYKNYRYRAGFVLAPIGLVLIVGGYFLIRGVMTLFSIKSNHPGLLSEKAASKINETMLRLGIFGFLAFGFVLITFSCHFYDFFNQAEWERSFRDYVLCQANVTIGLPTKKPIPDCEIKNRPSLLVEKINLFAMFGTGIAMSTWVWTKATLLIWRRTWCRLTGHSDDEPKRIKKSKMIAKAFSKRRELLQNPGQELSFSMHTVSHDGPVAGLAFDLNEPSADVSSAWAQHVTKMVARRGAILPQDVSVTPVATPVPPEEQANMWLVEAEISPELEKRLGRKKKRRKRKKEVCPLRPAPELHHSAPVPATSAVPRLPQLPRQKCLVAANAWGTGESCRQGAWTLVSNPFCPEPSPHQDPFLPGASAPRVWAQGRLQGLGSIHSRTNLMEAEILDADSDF
Protein smoothened (Homo sapiens), sequence (Q99835 whole entry, the tested form may be a part): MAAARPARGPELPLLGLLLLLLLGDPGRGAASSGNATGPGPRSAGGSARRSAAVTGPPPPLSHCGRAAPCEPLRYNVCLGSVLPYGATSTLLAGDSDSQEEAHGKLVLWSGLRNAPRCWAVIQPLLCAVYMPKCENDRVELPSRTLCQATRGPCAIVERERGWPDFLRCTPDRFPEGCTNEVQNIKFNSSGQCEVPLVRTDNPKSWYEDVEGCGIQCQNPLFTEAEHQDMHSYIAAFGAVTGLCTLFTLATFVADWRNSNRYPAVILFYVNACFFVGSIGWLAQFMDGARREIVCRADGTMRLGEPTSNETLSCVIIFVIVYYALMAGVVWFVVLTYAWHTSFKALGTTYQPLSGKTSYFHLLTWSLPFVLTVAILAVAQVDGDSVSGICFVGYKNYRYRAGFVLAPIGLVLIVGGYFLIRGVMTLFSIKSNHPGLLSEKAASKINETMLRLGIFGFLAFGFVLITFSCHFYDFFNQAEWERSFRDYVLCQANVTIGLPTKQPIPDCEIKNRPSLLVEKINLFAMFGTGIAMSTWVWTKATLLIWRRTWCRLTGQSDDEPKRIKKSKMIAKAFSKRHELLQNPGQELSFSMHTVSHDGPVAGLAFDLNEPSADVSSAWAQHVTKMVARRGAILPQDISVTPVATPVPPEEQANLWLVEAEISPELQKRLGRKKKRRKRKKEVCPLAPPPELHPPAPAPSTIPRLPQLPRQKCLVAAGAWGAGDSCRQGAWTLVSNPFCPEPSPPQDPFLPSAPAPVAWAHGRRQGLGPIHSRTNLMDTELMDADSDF

| SMILES | IC50 (Protein smoothened) [nM] | Tm [1] [°C] | Stability [2] |
| --- | --- | --- | --- |
| CN(C(=O)c1ccc(S(C)(=O)=O)cc1)C1CCN(c2nnc(-c3ccnn3C)c3ccccc23)CC1 | > 10000 | 56.3 |  |
| CN(C(=O)c1ccc(F)cc1)C1CCN(c2nnc(-c3ccnn3C)c3ccccc23)CC1 | 1570 | 59.1 |  |
| CN(C(=O)c1ccc(NCC(=O)O)cc1)C1CCN(c2nnc(-c3ccnn3C)c3ccccc23)CC1 | > 10000 | 56.8 |  |
| CN(C(=O)c1ccc(C(N)=O)cc1)C1CCN(c2nnc(-c3ccnn3C)c3ccccc23)CC1 | 3020 | 59.7 |  |
| COC(=O)c1ccc(C(=O)N(C)C2CCN(c3nnc(-c4ccnn4C)c4ccccc34)CC2)cc1 | > 10000 | 60.3 |  |
| CN(C(=O)c1ccc(N)cc1)C1CCN(c2nnc(-c3ccnn3C)c3ccccc23)CC1 | 2020 | 58.2 |  |
| CN(C(=O)c1ccc(OCc2ccccc2)cc1)C1CCN(c2nnc(-c3ccnn3C)c3ccccc23)CC1 | 1800 | 58.4 |  |
| CN(Cc1ccc(F)cc1C(F)(F)F)C1CCN(c2nnc(-c3ccnn3C)c3ccccc23)CC1 |  |  | Stable |
| CN(C(=O)c1ccc(CC=O)cc1)C1CCN(c2nnc(-c3ccnn3C)c3ccccc23)CC1 | > 10000 | 60.2 |  |
| CN(C(=O)c1ccccc1)C1CCN(c2nnc(-c3ccnn3C)c3ccccc23)CC1 |  |  | Stable |
| CN(C(=O)c1ccc([N+](=O)[O-])cc1)C1CCN(c2nnc(-c3ccnn3C)c3ccccc23)CC1 | 236 | 61 |  |
| CN(C(=O)c1ccc(F)cc1C(F)(F)F)C1CCN(c2nnc(Cl)c3ccccc23)CC1 |  |  | Stable |
| CN(C)c1ccc(C(=O)N(C)C2CCN(c3nnc(-c4ccnn4C)c4ccccc34)CC2)cc1 | 1410 | 58.5 |  |
| CN(C(=O)c1ccc(F)cc1C(F)(F)F)C1CCN(c2ccc(-c3ccnn3C)c3ccccc23)CC1 |  |  | Stable |
| CN(C(=O)c1ccc(S(=O)(=O)O)cc1)C1CCN(c2nnc(-c3ccnn3C)c3ccccc23)CC1 | 2680 | 59.4 |  |
| CN(C(=O)c1ccc(C=O)cc1)C1CCN(c2nnc(-c3ccnn3C)c3ccccc23)CC1 | 2890 | 59 |  |
| CN(C(=O)c1ccc(B(O)O)cc1)C1CCN(c2nnc(-c3ccnn3C)c3ccccc23)CC1 | 870 | 59.4 |  |
| CN(C(=O)c1ccc(F)cc1C(F)(F)F)C1CCN(c2nnc(-c3ccnn3C)c3ccccc23)CC1 [TALADEGIB] |  |  | Stable |
| CN(C(=O)c1ccc(C(=O)O)cc1)C1CCN(c2nnc(-c3ccnn3C)c3ccccc23)CC1 | > 10000 | 56.8 |  |
| CN(C(=O)c1ccc(S(N)(=O)=O)cc1)C1CCN(c2nnc(-c3ccnn3C)c3ccccc23)CC1 | 3240 | 57.1 |  |
| CN(C(=O)c1ccc(Oc2ccccc2)cc1)C1CCN(c2nnc(-c3ccnn3C)c3ccccc23)CC1 | 270 | 59.6 |  |
